Results on 58 molecules are retold here after PubChem BioAssay AID588578 (Sanford-Burnham Center for Chemical Genomics, 2011).

Activity calls are given as the source filed them.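 Rule for the calls: active = IC50 at or below 20 µM; inactive = the rest.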

For the assay, the target named is Bcl-2-like protein 1 (Homo sapiens) (UniProt Q07817). Kind of assay: displacement of Bim BH3 peptide from Bcl-XL – biochemical, fluorescence polarization, GST-Bcl-XL, FITC-Bim, selectivity assay for Bcl-B inhibitor project, SAR follow-up (AID 588578). The essentials:
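Test system: purified GST-Bcl-XL lacking C-terminal transmembrane region, E. coli-expressed / Medium: HEPES buffer pH 7.5 with Tween-20 and TCEP / Compound dosing: 10-point dose series, 2-fold dilution steps / Also added: FITC-Bim probe peptide / Read-out basis: IC50 via sigmoidal curve fit / Schedule: compound-protein preincubation 20 min at 4 °C, tracer 10 min at RT, dark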
For orientation: In fluorescence polarisation assays a small probe gives low polarisation when free and higher when bound to something large.

Chain of Bcl-2-like protein 1 (Homo sapiens) (Q07817 whole entry, looked up): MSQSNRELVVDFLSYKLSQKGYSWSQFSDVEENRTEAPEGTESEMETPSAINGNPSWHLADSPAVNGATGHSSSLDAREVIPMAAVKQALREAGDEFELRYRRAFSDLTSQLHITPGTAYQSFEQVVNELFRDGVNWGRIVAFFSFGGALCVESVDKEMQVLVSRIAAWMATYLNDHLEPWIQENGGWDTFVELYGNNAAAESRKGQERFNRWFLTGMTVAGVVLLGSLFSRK

Take `COc1ccc2c(c1)-c1c(c(=O)n(Cc3ccc(Cl)cc3)c3nnnn13)C1(CCCC1)C2`: the IC50 was > 20 µM (inactive).

On to `COc1ccc2c(c1)-c1c(c(=O)n(Cc3ccc(F)cc3)c3nnnn13)C(C)(C)C2`, for which the IC50 is > 20 µM (inactive).

As for `Cc1ccc2c(c1)-c1c(c(=O)n(Cc3ccc(F)cc3)c3nnnn13)C1(CCCCC1)C2`, the IC50 is > 20 µM (inactive). Consider `c1ccc(OCc2nc3c4c(ncn3n2)-c2ccccc2CC42CCCC2)cc1`, for which the IC50 was > 20 µM (inactive). Then `O=c1c2c(nc3n1CCS3)-c1ccccc1CC21CCCCC1`, with > 20 µM (inactive). As for `O=c1c2c(n3nnnc3n1Cc1ccc(F)cc1)-c1ccccc1CC21CCCC1`, the IC50 was > 20 µM (inactive). Regarding `O=c1c2c(nc3[nH]ncn13)-c1ccccc1CC21CCCC1`, the IC50 is > 20 µM (inactive). Then `COc1ccc2c(c1)-c1c(c(=O)n(Cc3ccc(Cl)cc3)c3nncn13)C1(CCCC1)C2`, with > 20 µM (inactive); and `CC1(C)Cc2ccccc2-c2c1c(=O)n(Cc1ccccc1)c1nnnn21`, with > 20 µM (inactive); and `O=c1c2c(-c3ccccc3)n3ncnc3nc2ccn1-n1cnnc1`, with > 20 µM (inactive).

`Cc1ccc2c(c1)-c1c(c(=O)n(Cc3ccccc3)c3nncn13)C(C)(C)C2`: the IC50 is > 20 µM (inactive).

On to `COc1ccc2c(c1)-c1c(c(=O)n(Cc3ccc(Cl)cc3)c3nncn13)C(C)(C)C2`, for which the IC50 was > 20 µM (inactive). Then `Cc1ccc2c(c1)-c1c(c(=O)n(Cc3ccccc3)c3nnnn13)C1(CCCCC1)C2`, with > 20 µM (inactive).

`O=c1c2cnc3nc(-c4ccccc4)nn3c2ccn1CCc1cnc[nH]1`: the IC50 was > 20 µM (inactive). As for `O=c1c2c(n3nnnc3n1Cc1ccccc1)-c1cc(F)ccc1CC21CCCC1`, the figure is > 20 µM (inactive); as for `O=c1c2c(n3cnnc3n1Cc1ccccc1)-c1ccccc1CC21CCCCC1`, > 20 µM (inactive). As for `CC1(C)Cc2ccccc2-c2nc3nn[nH]n3c(=O)c21`, the figure is > 20 µM (inactive); as for `Cn1c(=O)c2c(n3cnnc13)-c1ccccc1CC21CCCC1`, > 20 µM (inactive). As to `O=c1[nH]c(CN2CCCC2)nc2c1C1(CCCC1)Cc1ccccc1-2`, the IC50 is > 20 µM (inactive). `O=c1c2c(n3cnnc3n1Cc1ccc(Cl)cc1)-c1ccccc1CC21CCCC1`: the IC50 was > 20 µM (inactive). Take `O=c1c2cnc3ncnn3c2ccn1CCc1cnc[nH]1`: the IC50 is > 20 µM (inactive). With `O=c1c2c(n3nnnc3n1Cc1ccc(Cl)cc1)-c1ccccc1CC21CCCC1`, the IC50 is > 20 µM (inactive). On to `O=c1c2c(n3nnnc3n1-c1ccccc1)-c1ccccc1CC21CCCC1`, for which the IC50 was > 20 µM (inactive). Then `Cn1c(=S)[nH]c2c(c1=O)C1(CCCCC1)Cc1ccccc1-2`, with > 20 µM (inactive); and `O=c1c2ccccc2nc2n1C1(CCCC1)Cc1ccccc1-2`, with > 20 µM (inactive). In the case of `COc1ccc2c(c1)-c1c(c(=O)n(Cc3ccccc3)c3nncn13)C(C)(C)C2`, the IC50 was > 20 µM (inactive).

As to `COc1ccc2c(c1)-c1c(c(=O)n(Cc3ccccc3)c3nnnn13)C1(CCCC1)C2`, the IC50 was > 20 µM (inactive). Turning to `O=C1CC(c2ccccc2F)c2c(n3ncnc3[nH]c2=O)N1` (stereo not drawn), the IC50 was > 20 µM (inactive).

`CC1(C)Cc2ccccc2-c2c1c(=O)n(Cc1ccccc1)c1nncn21`: the IC50 is > 20 µM (inactive). Then `O=c1c2c(n3nnnc3n1Cc1ccccc1)-c1ccccc1CC21CCCC1`, with > 20 µM (inactive). Take `COc1ccc(Cn2c(=O)c3c(n4cnnc24)-c2cc(C)ccc2CC3(C)C)cc1`: the IC50 is > 20 µM (inactive).

Regarding `Cn1c(NCCO)nc2c(c1=O)C1(CCCCC1)Cc1ccccc1-2`, the IC50 is > 20 µM (inactive). Then `O=c1c2c(-c3ccccc3)n3ncnc3nc2ccn1-c1ccccc1`, with > 20 µM (inactive). As for `C=C(C)Cn1c(=O)c2c(n3cnnc13)-c1ccccc1CC21CCCC1`, the figure is > 20 µM (inactive); as for `O=c1[nH]c(NCCCO)nc2c1C1(CCCCC1)Cc1ccccc1-2`, > 20 µM (inactive). Then `O=c1c2c(n3nnnc3n1Cc1ccccc1)-c1ccccc1CC21CCCCC1`, with > 20 µM (inactive). In the case of `O=c1c2c(nc3[nH]ncn13)-c1ccccc1CC21CCCCC1`, the IC50 was > 20 µM (inactive).

Regarding `Cc1ccc2c(c1)-c1c(c(=O)n(Cc3ccc(Cl)cc3)c3nncn13)C1(CCCCC1)C2`, the IC50 is > 20 µM (inactive). Regarding `O=c1c2ccccc2nc2n1C1(CCCCC1)Cc1ccccc1-2`, the IC50 is > 20 µM (inactive). Turning to `O=C1CC(c2ccc(F)cc2)CC2=C1C(c1cccc(Cl)c1)n1ncnc1N2` (stereo not drawn), the IC50 was > 20 µM (inactive). As for `Cc1ccc2c(c1)-c1c(c(=O)n(Cc3ccccc3)c3nnnn13)C(C)(C)C2`, the figure is > 20 µM (inactive); as for `CC1(C)CC(n2c(=S)[nH]c3c(c2=O)C2(CCCC2)Cc2ccccc2-3)CCO1` (stereo not drawn), > 20 µM (inactive). Then `Cc1ccc2c(c1)-c1c(c(=O)n(Cc3ccc(Cl)cc3)c3nnnn13)C1(CCCCC1)C2`, with > 20 µM (inactive); and `Cc1ccc2c(c1)-c1c(c(=O)n(Cc3ccc(F)cc3)c3nncn13)C1(CCCCC1)C2`, with > 20 µM (inactive); and `COc1ccc2c(c1)-c1c(c(=O)n(Cc3ccc(F)cc3)c3nncn13)C(C)(C)C2`, with > 20 µM (inactive). Then `O=c1c2c(n3cnnc3n1C1CCCCC1)-c1ccccc1CC21CCCCC1`, with > 20 µM (inactive); and `COc1ccc(Cn2c(=O)c3c(n4nnnc24)-c2cc(C)ccc2CC3(C)C)cc1`, with > 20 µM (inactive). For `O=C1CCCC2=C1C(c1cc(Br)ccc1F)n1ncnc1N2` (stereo not drawn), the IC50 was > 20 µM (inactive). As for `COc1ccc2c(c1)-c1c(c(=O)n(Cc3ccccc3)c3nnnn13)C(C)(C)C2`, the figure is > 20 µM (inactive); as for `O=c1[nH]c(CN2CCOCC2)nc2c1C1(CCCC1)Cc1ccccc1-2`, > 20 µM (inactive); as for `COc1ccc(Cn2c(=O)c3c(n4nnnc24)-c2ccccc2CC32CCCC2)cc1`, > 20 µM (inactive). As for `CC1CC(=O)C2=C(C1)Nc1ncnn1C2c1cccnc1` (stereo not drawn), the figure is > 20 µM (inactive). For the molecule `O=c1c2c(n3cnnc3n1Cc1ccccc1)-c1ccccc1CC21CCCC1`, the IC50 is > 20 µM (inactive). As for `C=C(C)Cn1c(=O)c2c(n3nnnc13)-c1ccccc1CC21CCCC1`, the figure is > 20 µM (inactive); as for `O=c1c2c(n3nnnc3n1Cc1ccccc1)-c1cc(F)ccc1CC21CCCCC1`, > 20 µM (inactive).

In the case of `COc1ccc2c(c1)-c1c(c(=O)n(Cc3ccccc3)c3nncn13)C1(CCCC1)C2`, the IC50 was > 20 µM (inactive). `COc1ccc2c(c1)-c1c(c(=O)n(Cc3ccc(Cl)cc3)c3nnnn13)C(C)(C)C2`: the IC50 is > 20 µM (inactive). Then `Cc1ccc2c(c1)-c1c(c(=O)n(Cc3ccccc3)c3nncn13)C1(CCCCC1)C2`, with > 20 µM (inactive).

By IC50 is commonly meant the concentration at which inhibition is half-maximal.
